Laboratory results as given in paper PMC4002122 (Chemical Research in Toxicology, 2014).

What was measured:
Format in all cases: in vitro ADME
Settings in all cases: 250 μM substrate, 5 μg protein, 60 min, 37 °C
UGT1A9 = target: T1, UGT1A9 (Homo sapiens, UniProt O60656); test: Screening of recombinant UGT1A9 for glucuronidation activity
T1 sequence (O60656 26-530): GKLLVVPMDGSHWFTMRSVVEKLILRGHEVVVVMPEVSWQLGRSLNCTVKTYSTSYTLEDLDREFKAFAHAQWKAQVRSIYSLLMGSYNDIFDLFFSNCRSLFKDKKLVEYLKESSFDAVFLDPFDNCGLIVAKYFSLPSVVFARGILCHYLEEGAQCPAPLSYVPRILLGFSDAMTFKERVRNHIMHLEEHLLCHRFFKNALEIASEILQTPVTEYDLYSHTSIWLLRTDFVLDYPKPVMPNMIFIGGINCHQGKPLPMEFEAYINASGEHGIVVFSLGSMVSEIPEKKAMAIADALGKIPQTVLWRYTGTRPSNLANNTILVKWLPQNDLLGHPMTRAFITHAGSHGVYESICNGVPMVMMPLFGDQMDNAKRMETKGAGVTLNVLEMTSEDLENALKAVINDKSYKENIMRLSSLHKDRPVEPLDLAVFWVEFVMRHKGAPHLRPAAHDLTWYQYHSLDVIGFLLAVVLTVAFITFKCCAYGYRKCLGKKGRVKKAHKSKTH
In short: (§1)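 UGT1A1, 1A3, 1A4 and 1A6–1A10 were His-tagged and expressed in baculovirus-infected Sf9 cells; UGT2B4, 2B7, 2B15 and 2B17 were commercial membranes run per supplier protocol. 5 μg membrane protein with 250 μM substrate, 2 mM UDP-GlcUA, Tris–HCl pH 7.4, MgCl2, saccharolactone, 2% DMSO; 37 °C, 60 min; no-substrate controls. Products measured by HPLC-UV/vis; β-glucuronidase hydrolysis separated O- from carboxyl glucuronides.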

UGT1A10 = target: T2, UGT1A10 (Homo sapiens, UniProt Q9HAW8); test: Screening of recombinant UGT1A10 for glucuronidation activity
T2 sequence (Q9HAW8 26-530): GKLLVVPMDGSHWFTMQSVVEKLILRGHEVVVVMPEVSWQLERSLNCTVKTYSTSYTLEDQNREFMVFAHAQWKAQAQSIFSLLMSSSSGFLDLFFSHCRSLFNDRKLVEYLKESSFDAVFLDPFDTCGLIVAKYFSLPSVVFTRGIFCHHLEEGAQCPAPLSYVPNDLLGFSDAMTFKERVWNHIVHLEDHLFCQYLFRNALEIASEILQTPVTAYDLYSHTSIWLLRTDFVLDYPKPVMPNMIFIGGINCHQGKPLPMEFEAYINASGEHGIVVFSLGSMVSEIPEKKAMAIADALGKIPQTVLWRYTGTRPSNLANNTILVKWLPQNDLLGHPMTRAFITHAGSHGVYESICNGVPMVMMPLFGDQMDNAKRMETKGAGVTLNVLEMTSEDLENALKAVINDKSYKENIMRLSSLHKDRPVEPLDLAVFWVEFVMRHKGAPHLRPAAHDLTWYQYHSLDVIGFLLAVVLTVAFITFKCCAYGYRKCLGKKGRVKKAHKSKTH
In short: as §1

UGT1A3 = target: T3, UGT1A3 (Homo sapiens, UniProt P35503); test: Screening of recombinant UGT1A3 for glucuronidation activity
T3 sequence (P35503 29-534): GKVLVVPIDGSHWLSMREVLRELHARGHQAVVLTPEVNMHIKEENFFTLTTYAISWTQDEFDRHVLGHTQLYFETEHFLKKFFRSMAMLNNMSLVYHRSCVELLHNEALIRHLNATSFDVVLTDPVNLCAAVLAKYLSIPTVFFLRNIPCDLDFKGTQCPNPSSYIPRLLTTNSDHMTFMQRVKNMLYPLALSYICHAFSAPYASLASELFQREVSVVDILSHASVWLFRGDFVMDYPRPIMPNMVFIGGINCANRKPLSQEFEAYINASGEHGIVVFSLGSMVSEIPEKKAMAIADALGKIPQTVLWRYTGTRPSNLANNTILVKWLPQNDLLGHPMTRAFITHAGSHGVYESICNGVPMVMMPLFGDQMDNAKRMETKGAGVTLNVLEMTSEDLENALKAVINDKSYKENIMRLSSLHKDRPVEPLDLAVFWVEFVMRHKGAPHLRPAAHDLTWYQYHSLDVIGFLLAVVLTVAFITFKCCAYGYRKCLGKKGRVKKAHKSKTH
In short: as §1

UGT1A6 = target: T4, UGT1A6 (Homo sapiens, UniProt P19224); test: Screening of recombinant UGT1A6 for glucuronidation activity
T4 sequence (P19224 27-532): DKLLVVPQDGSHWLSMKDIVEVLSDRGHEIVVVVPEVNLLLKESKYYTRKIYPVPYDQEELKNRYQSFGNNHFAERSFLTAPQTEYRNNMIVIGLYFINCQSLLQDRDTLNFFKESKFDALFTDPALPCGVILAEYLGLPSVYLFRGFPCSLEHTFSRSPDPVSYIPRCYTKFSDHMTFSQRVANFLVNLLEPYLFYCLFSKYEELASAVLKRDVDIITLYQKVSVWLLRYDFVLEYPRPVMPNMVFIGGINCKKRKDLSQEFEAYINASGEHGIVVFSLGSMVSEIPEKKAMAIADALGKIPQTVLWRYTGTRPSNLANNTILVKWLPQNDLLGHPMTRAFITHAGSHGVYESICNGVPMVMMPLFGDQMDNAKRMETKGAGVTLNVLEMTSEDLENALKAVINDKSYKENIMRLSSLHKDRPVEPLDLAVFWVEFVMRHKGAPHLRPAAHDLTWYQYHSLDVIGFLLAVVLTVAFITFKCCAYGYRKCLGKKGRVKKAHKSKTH
In short: as §1

UGT1A1 = target: T5, UGT1A1 (Homo sapiens, UniProt P22309); test: Screening of recombinant UGT1A1 for glucuronidation activity
T5 sequence (P22309 26-533): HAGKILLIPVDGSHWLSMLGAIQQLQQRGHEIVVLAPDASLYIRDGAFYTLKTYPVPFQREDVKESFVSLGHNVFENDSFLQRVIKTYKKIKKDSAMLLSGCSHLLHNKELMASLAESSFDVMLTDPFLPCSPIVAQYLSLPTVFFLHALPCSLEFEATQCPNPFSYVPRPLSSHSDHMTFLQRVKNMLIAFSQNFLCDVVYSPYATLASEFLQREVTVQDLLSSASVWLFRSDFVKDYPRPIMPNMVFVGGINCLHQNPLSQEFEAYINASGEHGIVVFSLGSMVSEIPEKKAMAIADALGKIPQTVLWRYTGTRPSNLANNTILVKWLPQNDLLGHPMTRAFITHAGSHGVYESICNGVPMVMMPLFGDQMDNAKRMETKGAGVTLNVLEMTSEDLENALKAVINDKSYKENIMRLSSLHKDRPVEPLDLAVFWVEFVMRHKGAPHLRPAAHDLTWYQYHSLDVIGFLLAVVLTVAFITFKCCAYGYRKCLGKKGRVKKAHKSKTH
In short: as §1

glucuronidation activity (glucuronide formed) (UGT1A9)	glucuronidation activity (glucuronide formed) (UGT1A10)	glucuronidation activity (glucuronide formed) (UGT1A3)	glucuronidation activity (glucuronide formed) (UGT1A6)	glucuronidation activity (glucuronide formed) (UGT1A1)	Structure (SMILES)
No activity	No activity	No activity	No activity	No activity	COc1cc(/C=C/c2cc([N+](=O)[O-])c(O)c([N+](=O)[O-])c2)cc(OC)c1 [DNR-1, (E)-4-(3,5-dimethoxystyryl)-2,6-dinitrophenol]
only the hydroxyl metabolite	only the hydroxyl metabolite	both COO- and O-glucuronides	not active	only the carboxyl metabolite	COc1ccc(/C=C(/C(=O)O)c2cc(OC)c(OC)c(OC)c2)cc1O [NI-12a, (E)-3-(3-hydroxy-4-methoxyphenyl)-2-(3,4,5-trimethoxyphenyl)acrylic acid]

Structure (SMILES)	glucuronidation activity (glucuronide formed) (UGT1A9)	glucuronidation activity (glucuronide formed) (UGT1A10)	glucuronidation activity (glucuronide formed) (UGT1A3)	glucuronidation activity (glucuronide formed) (UGT1A6)	glucuronidation activity (glucuronide formed) (UGT1A1)
COc1ccc(C=Cc2cc(OC)cc(OC)c2/C=N/O)cc1 [NI-ST-05, (E)-2,4-dimethoxy-6-(4-methoxystyryl)benzaldehyde oxime]	catalyzed the formation of the C=N–O-glucuronide	catalyzed the formation of the C=N–O-glucuronide	inactive	inactive	catalyzed the formation of the C=N–O-glucuronide
